From ChEMBL document CHEMBL1687941 (J Med Chem, 2011)

How the values were obtained:
Plasmodium falciparum = assay: Antimalarial activity against Plasmodium falciparum 3D7 infected-erythrocytes after 72 hrs by SYBR green fluorescence method; format: functional, organism-based; conditions: 3D7, 72 h
Method in brief: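 P. falciparum 3D7 grown in erythrocytes at 4% hematocrit in RPMI 1640 with 20 mM HEPES, 32 mM NaHCO3, 10% Albumax II. Serial dilutions added to phenol red-free culture at 0.5% starting parasitemia, in triplicate, for 72 h at 37 °C. Lysis buffer with saponin, Triton X and SYBR Green I then added for 1 h at room temperature. Fluorescence read as parasite growth, and IC50 derived.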

Aminopeptidase N = molecular target: T1, Aminopeptidase N (Plasmodium falciparum FcB1/Columbia, UniProt O96935); assay: Inhibition of Plasmodium falciparum recombinant M1-aminopeptidase expressed in Escherichia coli after 40 mins uisng fluorogenic substrate L-Leucyl-7-amido-40-methylcoumarin by fluorescence spectrophotometry
T1 sequence (O96935 whole entry): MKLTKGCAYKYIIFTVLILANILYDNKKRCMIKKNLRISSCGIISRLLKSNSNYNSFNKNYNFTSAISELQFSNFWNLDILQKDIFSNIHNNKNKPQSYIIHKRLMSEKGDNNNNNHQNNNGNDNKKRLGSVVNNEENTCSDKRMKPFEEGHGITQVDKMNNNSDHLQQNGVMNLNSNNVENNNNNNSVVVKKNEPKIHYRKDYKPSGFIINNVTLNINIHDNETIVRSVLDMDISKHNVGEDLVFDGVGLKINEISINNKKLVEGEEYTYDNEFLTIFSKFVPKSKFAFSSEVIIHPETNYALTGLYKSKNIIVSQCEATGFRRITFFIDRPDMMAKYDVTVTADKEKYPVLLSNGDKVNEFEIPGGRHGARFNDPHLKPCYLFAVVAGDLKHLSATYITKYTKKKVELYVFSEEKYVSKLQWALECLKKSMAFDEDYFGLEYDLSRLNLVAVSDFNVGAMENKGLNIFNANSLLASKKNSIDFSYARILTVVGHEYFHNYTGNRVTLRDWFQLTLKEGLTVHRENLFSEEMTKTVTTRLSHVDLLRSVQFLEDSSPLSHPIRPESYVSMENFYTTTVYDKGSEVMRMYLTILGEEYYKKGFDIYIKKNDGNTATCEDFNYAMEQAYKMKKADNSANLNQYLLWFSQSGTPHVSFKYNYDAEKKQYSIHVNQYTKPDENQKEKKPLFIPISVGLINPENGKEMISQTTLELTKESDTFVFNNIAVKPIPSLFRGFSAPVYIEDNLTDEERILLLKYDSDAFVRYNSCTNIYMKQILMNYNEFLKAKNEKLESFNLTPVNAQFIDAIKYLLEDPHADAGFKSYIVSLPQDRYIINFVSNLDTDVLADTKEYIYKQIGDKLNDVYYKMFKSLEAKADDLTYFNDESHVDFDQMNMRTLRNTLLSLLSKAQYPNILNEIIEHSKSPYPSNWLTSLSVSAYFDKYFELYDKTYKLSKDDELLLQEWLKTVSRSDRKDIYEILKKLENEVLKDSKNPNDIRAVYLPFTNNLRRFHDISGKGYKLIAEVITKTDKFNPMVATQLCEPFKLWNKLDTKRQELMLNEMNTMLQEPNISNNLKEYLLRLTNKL
Method in brief: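 Recombinant PfA-M1 expressed in E. coli, 0.9 nM, in 50 mM HEPES pH 7.5, 100 mM NaCl, 0.1% Triton X-100. Ki by Dixon plots (1/rate vs [I]) and secondary plots vs 1/[S]. Competitive mode checked with a/v vs i plots.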

Row | IC50 (Plasmodium falciparum) [µM] | Ki (Aminopeptidase N) | Structure (SMILES) | Ki (Aminopeptidase N; read-out: Ki) [µM]
1 | 6.4 |  | COc1ccc(C[C@@H](N)[C@H](O)C(=O)N[C@@H](CC(C)C)C(=O)O)cc1 | 
2 | > 50 |  | CCCC[C@@H](N)[C@H](O)C(=O)N[C@@H](CC(C)C)C(=O)O | 5.3
3 | > 50 | Not Active | CC(C)C[C@H](NC(=O)[C@@H](O)[C@H](N)Cc1ccc(-c2ccccc2)cc1)C(=O)O | 
4 | > 50 | Not Active | CC(C)C[C@H](NC(=O)[C@@H](O)[C@H](N)C(c1ccccc1)c1ccccc1)C(=O)O | 

The next lines start with the compound.

Row | Structure (SMILES) | IC50 (Plasmodium falciparum) [µM] | Ki (Aminopeptidase N) | Ki (Aminopeptidase N; read-out: Ki) [µM]
5 | CC(C)C[C@H](NC(=O)[C@@H](O)[C@H](N)Cc1ccc(OCc2ccccc2)cc1)C(=O)O | 29 |  | 
6 | CCCC[C@H](NC(=O)[C@@H](O)[C@H](N)Cc1ccccc1)C(=O)O |  |  | 0.9
7 | N[C@H](Cc1ccccc1)[C@H](O)C(=O)N[C@@H](CCCCNC(=O)OCc1ccccc1)C(=O)O |  |  | 1.45
8 | CC(C)C[C@H](NC(=O)[C@@H](O)[C@H](N)Cc1ccc2ccccc2c1)C(=O)O | > 50 |  | 3
9 | CC(C)C[C@H](NC(=O)[C@@H](O)[C@H](N)CC(C)C)C(=O)O | > 50 | Not Active | 
10 | CC(C)C[C@H](NC(=O)[C@@H](O)[C@H](N)Cc1ccccc1)C(=O)O [UBENIMEX] | 3.2 |  | 
